Test results taken from ChEMBL document CHEMBL4513216, “Probing the Open Global Health Chemical Diversity Library for Multistage-Active Starting Points for Next-Generation Antimalarials” (ACS Infect Dis, 2020).

experiment: Toxicity liver stage against HepG2, at 10uM; assay type: cell-based; set-up: test concentration 10 uM, cell line HepG2-A16-CD81EGFP; conditions: human, HepG2-A16-CD81EGFP cells; read-out: INHIBITION
Summary of the method: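 Uninfected HepG2-A16-CD81EGFP cells, 3 × 10^3 per well, 1536-well, plated on prespotted compound at 10 μM final, parasite-free screening media added to match infected plates; puromycin 10 μM positive, DMSO 0.5% negative; run in parallel with 48 h PbLuc assay at 37 °C, 5% CO2; viability by CellTiter-Glo luminescence, normalized to controls.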

Row | SMILES | cytotoxicity at 10 µM [%]
1 | CCN1CCCC1CNC(=O)Cc1c(-c2ccc(Cl)cc2)n[nH]c1C (stereo unspecified) | -5.4
2 | Cc1cc(CN2CCC(CNS(=O)(=O)c3ccccc3F)CC2)c(C)o1 | 5.48
3 | O=C(c1ccsc1)N1CCC(c2nnc(C3CC3)o2)CC1 | 12.3
4 | O=C(NCCn1ccc(-c2ccccn2)n1)C1CCC1 | 4.23
5 | O=C1CC(c2ccccc2Br)c2sc(N3CCOCC3)nc2N1 (stereo unspecified) | 9.4
6 | COc1cccc(-c2ccnc3nc(N4CCCCC4)[nH]c(=O)c23)c1 | 7.97
7 | CC(Nc1ncnc2c1NC(=O)CN2)c1ccccn1 (stereo unspecified) | 7.66
8 | Cc1ccnc(C2CN(Cc3ccc(-c4ccccc4C(=O)O)o3)C2)n1 | 2.51
9 | CC(C)CCN1CCCC12Cc1ccccc1CNC2=O (stereo unspecified) | 7.61
10 | CCc1nnsc1C(=O)NCCc1nnc2n1CCC2 | 3.16
11 | Cc1cccc(C(=O)N(CCCO)S(=O)(=O)c2cccs2)c1 | 8.01
12 | CC(=O)C(Cc1ccccc1)NC(=O)CSc1nccn1C1CC1 (stereo unspecified) | 5.22
13 | CC(C)Oc1ccc(CNC(=O)C2CCC(=O)N2)cn1 (stereo unspecified) | 10.5
14 | O=C(NC1CCN(C2CC2)C1)c1cn(-c2ccc(F)cc2)nn1 (stereo unspecified) | -2.25
15 | CS(=O)(=O)N1CCC(C(=O)N2CCN(Cc3cccc(Cl)c3)CC2)CC1 | 8.99
16 | CCc1nc(CN(C)Cc2ncc(-c3cccs3)o2)cs1 | 9.15
17 | c1cnc(N2CCN(Cn3nccc3-c3cccnc3)CC2)nc1 | 8.99
18 | Cc1nn(C)c(Cl)c1S(=O)(=O)N(C)c1ccc(Cl)cn1 | 7.92
19 | Cn1ccnc1-c1cccc(NC(=O)NCCN2CCOCC2)c1 | -7.85
20 | CCc1nc(C2CCCN2CC(=O)Nc2c(C)nn(C)c2C)no1 (stereo unspecified) | -31.4
21 | Cc1csc(N2CCN(CCc3ccccn3)CC2C)n1 (stereo unspecified) | -8.81
22 | CCn1ccnc1CN(C)Cc1nc(Cc2ccccc2Cl)no1 | -1.99
23 | Cn1ncnc1-c1ccnc(NCc2ccncc2)n1 | -3.89

Row | SMILES | cytotoxicity at 10 µM [%]
24 | O=C(COCc1ccccc1)N1CCCn2cncc2C1 | 0.375
25 | O=C(NCCc1[nH]nc2c1CCCC2)C1CCCN(Cc2ccco2)C1 (stereo unspecified) | 2.72
26 | CN(Cc1cc2n(n1)CCNC2)Cc1cc(-c2ccccn2)no1 | 1.91
27 | O=C(c1cc(Cn2cnc3ccccc32)on1)N1CCOCC1 | -2.46
28 | c1cnc(N2CCN(CCn3ccnc3-c3c[nH]cn3)CC2)nc1 | 2.14
29 | Cc1ccc(-c2noc(CCC3CCN(C)CC3)n2)nn1 | -5.79
30 | COc1cccc2c1OCC(CNC(=O)CNC(N)=O)C2 (stereo unspecified) | -2.93
31 | O=C(c1ccccn1)N1CCCC(c2nccn2CC2CCC2)C1 (stereo unspecified) | -22.4
32 | O=C(c1cccc(S(=O)(=O)NCCCc2ccco2)c1)N1CCOCC1 | -23.6
33 | CN(C)C(=O)c1ccc2c(c1)N(C)C(CC(=O)NCCC(C)(C)C)CO2 (stereo unspecified) | -0.8
34 | Cc1nc(C)n(C2CCCN(C(=O)c3ccnc(N(C)C)c3)C2)n1 (stereo unspecified) | -8.36
35 | Cc1nc(N2CCCN(C(=O)c3ccsc3)CC2)c2cnn(C)c2n1 | -10.8
36 | O=c1[nH]c(CCN2CCCC2Cn2cccn2)nc2ccccc12 (stereo unspecified) | -8.05
37 | O=C(NCCCN1CCCCC1)c1n[nH]c(=O)c2ccccc12 | -30.9
38 | Cc1csc(N2CCCN(C(=O)Cc3cccs3)CC2)n1 | -6.87
39 | Cc1nc(C)n(C2CCCN(C(=O)c3csc(C)n3)C2)n1 (stereo unspecified) | -18.7
40 | COc1cc(C(=O)NS(=O)(=O)c2cccc(C#N)c2)ccc1C | -9.29
41 | CC(C)(C)NC(=O)C1CSCN1S(=O)(=O)c1ccc(F)cc1 (stereo unspecified) | 0.65
42 | CC(C)Sc1ncccc1C(=O)NCc1ccc(CS(C)(=O)=O)cc1 | 3.78
43 | Cc1cc(C)n(C2CCCN(C(=O)c3cc(C4CC4)on3)C2)n1 (stereo unspecified) | -1.11
44 | CC(C)c1nc2n(n1)CC(NCc1ncc(-c3ccccc3)o1)CC2 (stereo unspecified) | -0.361
45 | CC(=O)Nc1ccc(Oc2cc(C)nc(C3CCCNC3)c2)cc1 (stereo unspecified) | 2.58
46 | NCC1CCC(C(NC(=O)c2cccc(F)c2)c2ccccn2)CC1 (stereo unspecified) | -6.83
